Assay: Toxicity liver stage against HepG2, at 10uM
Format: cell-based
Design: test concentration 10 uM, cell line HepG2-A16-CD81EGFP
Settings: human, HepG2-A16-CD81EGFP cells; read-out: INHIBITION
Summary of the method: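 Uninfected HepG2-A16-CD81EGFP cells, 3 × 10^3 per well, 1536-well, plated on prespotted compound at 10 μM final, parasite-free screening media added to match infected plates; puromycin 10 μM positive, DMSO 0.5% negative; run in parallel with 48 h PbLuc assay at 37 °C, 5% CO2; viability by CellTiter-Glo luminescence, normalized to controls.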

SMILES | cytotoxicity at 10 µM
O=C(CNC(=O)c1cnc2ccccc2c1O)NCCn1ccnc1 | -3.02%
Cn1ncc2c1CCCC2NCc1ccc(OCc2cccnc2)cc1 (stereo not given) | 4.13%
CCN(C)CC1CCN(C(=O)Nc2ccc(-c3csnn3)cc2)C1 (stereo not given) | -2.15%
CN(CCCc1cc(-c2ccc(F)cc2)n(C)n1)CC(=O)NC(N)=O | 1.04%
CCOC1CCN(C(=O)c2c(Cl)c3ccccc3n2C)CC1 | 6.56%
O=C(NCCCn1nc2ccccn2c1=O)NC1CCC(O)CC1 (stereo not given) | -12.8%
CCN(CC)C(CNC(=O)c1ccc(S(C)(=O)=O)cc1)c1ccco1 (stereo not given) | -0.00646%
CC(=O)N(C)Cc1ncn2c1CN(C(=O)CC1CC1)CCC2 | -110%
CN(C)c1ccnc(-c2ccnc3c2ccn3C)n1 | 20.2%
CCn1c(N)nc2cc(C(=O)N3CCN(CC(F)(F)F)CC3)cnc21 | -2.03%
O=C(c1ccc(C2CCCN2C(=O)c2ccc[nH]2)s1)N1CCSCC1 (stereo not given) | 3.59%
CC(C)N1CCCC(C(=O)NCCc2csc(-c3ccncc3)n2)C1 (stereo not given) | -17.4%
CCN(CCn1cccn1)Cc1nc(-c2ccoc2)oc1C | -5.48%
Cc1cc(C2CCCN2Cc2cccc(C(=O)Nc3nccs3)c2)no1 (stereo not given) | -4.12%
CN1CSC[C@H]1C(=O)N1CCN(Cc2cccc(Cl)c2)CC1 | -4.28%
CN(Cc1ncc[nH]1)CC1CCOc2ccccc2C1 (stereo not given) | -1.93%
O=C(c1ccc(C2CCCN2C(=O)c2cscn2)s1)N1CCSCC1 (stereo not given) | -4.31%
CN(Cc1cc2n(n1)CCCNC2)Cc1cc(-c2ccncc2)no1 | 3.67%
CC(=O)Nc1ccc(-c2cn(CCn3c(C)cc(C)nc3=O)nn2)cc1 | 5.03%
O=C(NCCc1nc(C2CC2)no1)[C@H]1CNC[C@H](C(=O)N2CCCC2)C1 | -107%
Cn1nccc1CCNC(=O)[C@H]1CNC[C@H](C(=O)N2CCCC2)C1 | -133%
CCN(CC)S(=O)(=O)N1CCCC(c2cccc(C(=O)O)c2)C1 (stereo not given) | -10%
CN(Cc1ccco1)C(=O)C1CSCN1C(=O)c1cccs1 (stereo not given) | -7.81%
c1ccc(Cc2nnc(CN3CCc4cncnc4C3)o2)cc1 | -4.48%
NC(=O)NCC1CCCCN1Cc1nc(-c2ccco2)no1 (stereo not given) | -6.06%
Cc1ccc(-c2noc(CN3CCn4c(nnc4C4CC4)C3)n2)cc1 | -9.04%
CN(Cc1noc(C2CC2)n1)C1CCN(Cc2cccc(F)c2F)C1 (stereo not given) | -13%
CCc1ncncc1C(=O)N1CCCC(n2nc(C)nc2C)C1 (stereo not given) | -6.54%

SMILES | cytotoxicity at 10 µM
CN(C)C1CCN(C(=O)Cc2csc(-c3ncccn3)n2)CC1 | -0.279%
CC(C)N(C(=O)CN(C)C1CCc2ccccc21)C(C)C (stereo not given) | -9.3%
O=C(Cc1n[nH]c2ccccc12)N1CCCCC1Cn1cccn1 (stereo not given) | -14.8%
COc1ccc(C(=O)N2CCC(Nc3cccnn3)CC2)c(F)c1 | -8.96%
CCCc1nc(CNC(C)Cn2cccn2)cs1 (stereo not given) | -12.5%
Cc1noc(C(C)C)c1C(=O)NCCN1CCOCC1 | -8.73%
CC(=O)N1CCCN(C(=O)NCCOc2ccc3c(c2)OCO3)CC1 | -14.9%
CC(NC(=O)CCC1CCCCC1)c1nnc2n1CCC2 (stereo not given) | -27.1%
CN(C)c1ccc(C(=O)N2CCCN(Cc3cscn3)CC2)nn1 | -9.39%
Cc1nc(CN2CCOC(Cn3cccn3)C2)nc2ccccc12 (stereo not given) | -24.8%
Cc1csc(CNC(=O)N(C)Cc2ccc3c(c2)OCO3)n1 | -4.31%
CCc1nc(CN2CCCN(C(=O)c3cn[nH]c3C)CC2)cs1 | -2.97%
CC(C)c1cc(C(=O)NCCn2nc3ccccn3c2=O)n[nH]1 | -8.5%
Cc1nc(CN(C)C2CCCN(c3cccnn3)C2)no1 (stereo not given) | -7.1%
Cc1nc(-c2ccc(Cl)s2)sc1C(=O)NCCS(N)(=O)=O | -2.09%
CCOC(=O)N1CCC(C(=O)c2cc(F)ccc2F)CC1 | -8.11%
CN(Cc1cccnc1)[C@@H]1CN(C(=O)CC2CC2)[C@@H]2CCCO[C@H]12 | 7.86%
Cn1nc(CN2CCCC2)c2c1CN(C(=O)c1cccnc1)CC2 | -146%
CC(C)N(C)Cc1cnc2n1CCN(S(=O)(=O)c1ccccc1)C2 | -1.72%
Fc1ccc(CN2CCO[C@H]3[C@H](OCC4CC4)CC[C@@H]32)cc1 | -5.34%
CCCC(=O)N1C[C@@H]2CCN(c3cnccn3)C[C@@H]2C1 | -1.48%
COCC(=O)N1CC[C@@H](OCC2CC2)[C@@H]1Cc1cccnc1 | -4.92%
O=C(Cc1ccccn1)N1C[C@H](OCc2cccnc2)[C@H]2COC[C@H]21 | 12.3%
CCOc1ncnc2c1CCN(C(=O)NCc1cccnc1)CC2 | -127%
Cc1ccc(NCc2cncc3c2CCN(Cc2ccccn2)C3)nn1 | -6.4%
O=C(Cc1cccs1)N1C[C@@H]2OCCN(CC3CCCC3)[C@@H]2C1 | -4.75%
O=C(c1cc(F)cc(Cl)c1)N1C[C@H]2CC[C@@H](C1)N(Cc1ccccc1)C2 | -128%

— ChEMBL document CHEMBL4513216, “Probing the Open Global Health Chemical Diversity Library for Multistage-Active Starting Points for Next-Generation Antimalarials” (ACS Infect Dis, 2020)
